Reference: ChEMBL document CHEMBL1156795, “Rational design of 5-phenyl-3-isoxazolecarboxylic acid ethyl esters as growth inhibitors of Mycobacterium tuberculosis. a potent and selective series for further drug development” (J Med Chem, 2010)
Converted amounts (≈) assume the structure as drawn.

Tests used:
Type in all cases: functional
[1] = system: Mycobacterium tuberculosis; assay: Antimycobacterial activity against streptomycin-resistant Mycobacterium tuberculosis H37Rv after 16 to 24 hrs by microplate alamar
Summary of the method: (§1)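 MIC by MABA against Mtb strains resistant to isoniazid, rifampin or streptomycin. Values are averages of two to three independent experiments.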

[2] = system: Mycobacterium tuberculosis; assay: Antimycobacterial activity against isoniazid-resistant Mycobacterium tuberculosis H37Rv after 16 to 24 hrs by microplate alamar; summary of the method: as §1
[3] = system: Mycobacterium tuberculosis; assay: Antimycobacterial activity against rifampin-resistant Mycobacterium tuberculosis H37Rv after 16 to 24 hrs by microplate alamar; summary of the method: as §1

SMILES	MIC [1]	MIC [2]	MIC [3]
CN[C@@H]1[C@H](O[C@H]2[C@H](O[C@H]3[C@H](O)[C@@H](O)[C@H](N=C(N)N)[C@@H](O)[C@@H]3N=C(N)N)O[C@@H](C)[C@]2(O)C=O)O[C@@H](CO)[C@H](O)[C@H]1O [STREPTOMYCIN]	> 32 µM	0.4 µM (≈ 0.233 µg/mL)	0.2 µM (≈ 0.116 µg/mL)
CCOC(=O)c1cc(-c2cccc(OCc3ccccc3Cl)c2)on1	1 µM (≈ 0.358 µg/mL)	1 µM (≈ 0.358 µg/mL)	1 µM (≈ 0.358 µg/mL)
CCOC(=O)c1cc(-c2cccc(OCc3cc(F)ccc3F)c2)on1	1.2 µM (≈ 0.431 µg/mL)	1 µM (≈ 0.359 µg/mL)	1 µM (≈ 0.359 µg/mL)
CCOC(=O)c1cc(-c2cccc(OCc3c(F)cccc3F)c2)on1	1.1 µM (≈ 0.395 µg/mL)	1.1 µM (≈ 0.395 µg/mL)	1 µM (≈ 0.359 µg/mL)
NNC(=O)c1ccncc1 [ISONIAZID]	0.5 µM (≈ 0.0686 µg/mL)	> 128 µM	0.4 µM (≈ 0.0549 µg/mL)
CCOC(=O)c1cc(-c2cccc(OCc3cccc(Br)c3)c2)on1	1 µM (≈ 0.402 µg/mL)	1 µM (≈ 0.402 µg/mL)	1 µM (≈ 0.402 µg/mL)
CO[C@H]1/C=C/O[C@@]2(C)Oc3c(C)c(O)c4c(O)c(c(/C=N/N5CCN(C)CC5)c(O)c4c3C2=O)NC(=O)/C(C)=C\C=C\[C@H](C)[C@H](O)[C@@H](C)[C@@H](O)[C@@H](C)[C@H](OC(C)=O)[C@@H]1C [RIFAMPIN]	> 0.1 µM	> 0.1 µM	> 32 µM
CCOC(=O)c1cc(-c2cccc(OCc3cccc(C(F)(F)F)c3F)c2)on1	1 µM (≈ 0.409 µg/mL)	0.9 µM (≈ 0.368 µg/mL)	1 µM (≈ 0.409 µg/mL)
CCOC(=O)c1cc(-c2cccc(OCc3cccc(F)c3F)c2)on1	1 µM (≈ 0.359 µg/mL)	1 µM (≈ 0.359 µg/mL)	1 µM (≈ 0.359 µg/mL)
CCOC(=O)c1cc(-c2cccc(OCc3cccc(C(F)(F)F)c3)c2)on1	0.9 µM (≈ 0.352 µg/mL)	0.9 µM (≈ 0.352 µg/mL)	1 µM (≈ 0.391 µg/mL)
